Data on 22 molecules can be found in ChEMBL document CHEMBL4229371, “Discovery of [1,2,4]triazolo[3,4-b][1,3,4]thiadiazole derivatives as novel, potent and selective c-Met kinase inhibitors: Synthesis, SAR study, and biological activity” (Eur J Med Chem, 2018).

The subject of experiment [1] is EBC-1. The experiment can be described thus: Antiproliferative activity against human EBC1 cells at 5 uM after 72 hrs by Cell Titer-Glo assay. In kind it is functional. The method in brief:
(§1)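 Cell Titer-Glo viability assay. Exponentially growing cells were plated at 4000 per well in RPMI-1640 with 10% FPS and incubated 12 h at 37 °C in 5% CO2. Compound was then added at the indicated final concentrations and cells were held 72 h at 37 °C in 5% CO2. CTG reagent was applied for 10 min at room temperature. Inhibition % = (1 − Vsample/Vvehicle control) × 100.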
(In general: Cellular ATP, detected with luciferase, serves as a proxy for viable cell number.)

Experiment [2] relates to MKN-45. The experiment can be described thus: Antiproliferative activity against human MKN45 cells at 1 uM after 72 hrs by Cell Titer-Glo assay. Type of experiment: functional. An outline of the steps: as §1
Experiment [3] deals with MKN-45. The experiment can be described thus: Antiproliferative activity against human MKN45 cells at 5 uM after 72 hrs by Cell Titer-Glo assay. In kind it is functional. An outline of the steps:
as §1

The subject of experiment [4] is EBC-1. The experiment can be described thus: Antiproliferative activity against human EBC1 cells after 72 hrs by Cell Titer-Glo assay. In kind it is functional, cell-based. As to conditions: EBC-1, 72 h. The method in brief: as §1
A further experiment has as its system SNU-5. The experiment can be described thus: Antiproliferative activity against human SNU5 cells at 5 uM after 72 hrs by Cell Titer-Glo assay. In kind it is functional. An outline of the steps: as §1
Experiment [5] relates to EBC-1. The experiment can be described thus: Antiproliferative activity against human EBC1 cells at 1 uM after 72 hrs by Cell Titer-Glo assay. In kind it is functional. An outline of the steps: as §1
Experiment [6] concerns the target Hepatocyte growth factor receptor (Homo sapiens, UniProt P08581). The experiment can be described thus: Inhibition of GST-tagged human c-MET preincubated for 20 mins followed by [33P]-ATP addition and measured after 2 hrs by Hot-Spot kinase assay.

Structures are written as SMILES.

Sequence of Hepatocyte growth factor receptor (P08581 whole entry): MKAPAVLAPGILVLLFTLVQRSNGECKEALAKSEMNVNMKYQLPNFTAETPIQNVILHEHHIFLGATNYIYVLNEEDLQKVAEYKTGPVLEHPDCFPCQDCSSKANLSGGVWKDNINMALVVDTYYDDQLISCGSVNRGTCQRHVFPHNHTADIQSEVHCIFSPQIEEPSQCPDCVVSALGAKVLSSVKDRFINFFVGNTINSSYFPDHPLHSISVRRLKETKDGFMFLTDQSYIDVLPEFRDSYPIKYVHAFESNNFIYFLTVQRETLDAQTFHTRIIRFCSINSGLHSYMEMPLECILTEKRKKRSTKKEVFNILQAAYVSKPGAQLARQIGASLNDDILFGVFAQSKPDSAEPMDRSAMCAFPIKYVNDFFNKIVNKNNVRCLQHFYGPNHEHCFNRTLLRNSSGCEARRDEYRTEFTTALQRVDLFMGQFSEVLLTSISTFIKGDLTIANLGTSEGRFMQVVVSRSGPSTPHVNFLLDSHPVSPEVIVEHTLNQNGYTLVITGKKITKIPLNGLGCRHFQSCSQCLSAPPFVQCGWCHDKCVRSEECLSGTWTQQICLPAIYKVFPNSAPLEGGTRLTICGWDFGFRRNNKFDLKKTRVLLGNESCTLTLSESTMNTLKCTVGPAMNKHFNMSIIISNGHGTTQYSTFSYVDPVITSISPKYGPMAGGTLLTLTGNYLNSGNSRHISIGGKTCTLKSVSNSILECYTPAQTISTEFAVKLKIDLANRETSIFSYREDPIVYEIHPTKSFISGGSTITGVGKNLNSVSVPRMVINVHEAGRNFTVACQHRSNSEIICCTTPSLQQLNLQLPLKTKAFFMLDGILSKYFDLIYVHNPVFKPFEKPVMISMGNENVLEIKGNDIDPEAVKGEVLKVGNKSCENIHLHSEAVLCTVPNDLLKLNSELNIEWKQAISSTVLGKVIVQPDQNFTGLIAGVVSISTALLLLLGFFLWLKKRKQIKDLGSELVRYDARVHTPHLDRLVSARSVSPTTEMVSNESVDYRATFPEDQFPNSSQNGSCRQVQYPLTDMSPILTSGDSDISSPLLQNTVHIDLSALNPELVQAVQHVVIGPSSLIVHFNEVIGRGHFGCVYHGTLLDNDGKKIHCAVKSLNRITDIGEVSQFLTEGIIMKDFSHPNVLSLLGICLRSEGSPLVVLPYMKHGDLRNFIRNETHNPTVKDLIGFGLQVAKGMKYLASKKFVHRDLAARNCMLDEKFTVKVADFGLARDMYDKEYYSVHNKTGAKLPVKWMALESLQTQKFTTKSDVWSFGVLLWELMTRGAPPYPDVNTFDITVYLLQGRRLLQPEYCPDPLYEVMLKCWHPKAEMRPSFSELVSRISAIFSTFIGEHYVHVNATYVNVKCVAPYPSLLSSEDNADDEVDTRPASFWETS

As a reminder, the IC50 is the concentration needed to halve the response being measured. Turning to `COc1ccc2c(OCc3nnc4sc(-c5ccn(CC6CC6)c5)nn34)ccnc2c1`, the Activity was found to be 75.9% in the experiment with EBC-1 [1]; 41.1% with MKN-45 [2]; 66.6% in the experiment on MKN-45 [3]; 52.2% in the experiment on SNU-5; 87.2% in the experiment on EBC-1 [5]. Also, in the experiment on EBC-1 [4], it took 351 nM to reach half-maximal inhibition (IC50).

`Cn1cc(-c2nn3c(Cc4ccc(OCCN5CCOCC5)cc4)nnc3s2)cn1` registered an IC50 in experiment [6] greater than 10000 nM.

On to `Cn1cc(C(=O)Oc2ccc(Cc3nnc4sc(-c5cnn(C)c5)nn34)cc2)cn1`, for which, in experiment [6], the IC50 is greater than 10000 nM.

Regarding `O=C(Oc1ccc(Cc2nnc3sc(-c4cc5ccccc5[nH]4)nn23)cc1)c1cc2ccccc2[nH]1`, the IC50 in experiment [6] was greater than 10000 nM.

As to `COc1ccc(-c2nn3c(COc4ccnc5cc(OC)ccc45)nnc3s2)cc1`, the Activity amounted to 85.2% in the experiment on EBC-1 [1]; 76.4% in the experiment on MKN-45 [2]; 72% with MKN-45 [3]; 74.5% in the experiment on SNU-5; 89.1% with EBC-1 [5]. It took 161 nM to reach half-maximal inhibition with EBC-1 [4] (IC50).

Take `COc1ccc2c(OCc3nnc4sc(-c5ccc(F)cc5)nn34)ccnc2c1`: the Activity in the experiment on EBC-1 [1] worked out at 83.1%; with MKN-45 [2], 68.5%; in the experiment with MKN-45 [3], 71%; in the experiment with SNU-5 it was 65.8%; in the experiment with EBC-1 [5] it was 89.4%. In the experiment with EBC-1 [4], this molecule came in with an IC50 of 187 nM.

As for `COc1ccc2c(OCc3nnc4sc(-c5cc6ccccc6n5C)nn34)ccnc2c1`, the Activity with EBC-1 [1] was 87%; with MKN-45 [2] it was 60.8%; in the experiment with MKN-45 [3], 74.1%; in the experiment on SNU-5, 67.7%; in the experiment on EBC-1 [5], 91.6%. The same molecule yielded an IC50 in the experiment with EBC-1 [4] of 313 nM.

For `COc1ccc2c(OCc3nnc4sc(-c5ccc[nH]5)nn34)ccnc2c1`, the Activity in the experiment with EBC-1 [1] stood at 83.7%; in the experiment on MKN-45 [2], 79.3%; with MKN-45 [3], 76.8%; in the experiment on SNU-5, 72.4%; with EBC-1 [5], 80.5%. Further, the IC50 with EBC-1 [4] worked out at 149 nM.

On to `COc1ccc2c(OCc3nnc4sc(-c5ccn(C6CCCC6)c5)nn34)ccnc2c1`, for which the Activity is reported as 72.1% in the experiment on EBC-1 [1], 47.6% in the experiment on MKN-45 [3], 42% in the experiment on SNU-5 and 41.3% with EBC-1 [5].

On to `COc1ccc2c(OCc3nnc4sc(-c5cc(F)c(F)c(F)c5)nn34)ccnc2c1`, for which the Activity in the experiment with EBC-1 [1] is on record as 84.5%; with MKN-45 [3], 29.8%; with SNU-5 it was 44.7%; with EBC-1 [5] it was 89.3%. In the experiment on EBC-1 [4], this molecule gave an IC50 of 403 nM.

As for `COCCn1ccc(-c2nn3c(COc4ccnc5cc(OC)ccc45)nnc3s2)c1`, the Activity in the experiment with EBC-1 [1] amounted to 78.6%; in the experiment with MKN-45 [2] it was 71.1%; in the experiment with MKN-45 [3] it was 73%; in the experiment on SNU-5, 46.1%; in the experiment with EBC-1 [5], 89%. In addition, the IC50 in the experiment with EBC-1 [4] was found to be 327 nM.

With `COc1ccc2c(OCc3nnc4sc(-c5cccn5C)nn34)ccnc2c1`, the Activity in the experiment with EBC-1 [1] worked out at 86.3%; with MKN-45 [3] it was 28.1%; in the experiment on SNU-5 it was 14.5%; in the experiment on EBC-1 [5] it was 7.4%.

For `CNC(=O)COc1ccc(Cc2nnc3sc(-c4cnn(C)c4)nn23)cc1`, in experiment [6], the IC50 is greater than 10000 nM.

As to `C[C@@H](Oc1cc(-c2cnn(C3CCNCC3)c2)cnc1N)c1c(Cl)ccc(F)c1Cl` [CRIZOTINIB], the Activity in the experiment with EBC-1 [1] is given as 94.4%; in the experiment on MKN-45 [2], 82.6%; in the experiment with MKN-45 [3], 77.7%; with SNU-5, 80%; in the experiment on EBC-1 [5], 93.1%. The molecule further showed an IC50 in the experiment on EBC-1 [4] of 39 nM.

For the molecule `COc1ccc2c(OCc3nnc4sc(-c5ccncc5)nn34)ccnc2c1`, the Activity with EBC-1 [1] worked out at 83.7%; in the experiment on MKN-45 [2], 73.8%; with MKN-45 [3] it was 73%; in the experiment with SNU-5 it was 65.7%; in the experiment on EBC-1 [5], 91.6%. In the experiment on EBC-1 [4], this molecule displayed an IC50 of 289 nM.

For `COc1ccc2c(OCc3nnc4sc(-c5cc6cc(F)ccc6[nH]5)nn34)ccnc2c1`, the results for the Activity in the experiment with EBC-1 [1], with MKN-45 [3] and in the experiment with SNU-5 were 42.3%, 47.7% and 54.4%, respectively.

On to `COc1ccc(Cc2nnc3sc(-c4cc5ccccc5[nH]4)nn23)cc1`, for which the Activity with EBC-1 [1] was found to be 87.3%; with MKN-45 [2] it was 78.1%; in the experiment with MKN-45 [3], 76.3%; in the experiment with SNU-5, 70.2%; in the experiment on EBC-1 [5] it was 86.5%. In addition, the IC50 with EBC-1 [4] turned out to be 107 nM; in experiment [6], 79.3 nM.

For `COc1cccc(-c2nn3c(COc4ccnc5cc(OC)ccc45)nnc3s2)c1`, the Activity in the experiment on EBC-1 [1] came out at 85.4%; with MKN-45 [2] it was 37.8%; in the experiment on MKN-45 [3], 66.6%; with SNU-5, 65.7%; in the experiment on EBC-1 [5], 91.5%. Further, the IC50 in the experiment with EBC-1 [4] turned out to be 472 nM.

Take `COc1ccc2c(OCc3nnc4sc(-c5cccc(F)c5)nn34)ccnc2c1`: the Activity in the experiment with EBC-1 [1] worked out at 81.4%; in the experiment with MKN-45 [2], 13.2%; in the experiment on MKN-45 [3], 71.3%; in the experiment with SNU-5, 66.3%; in the experiment with EBC-1 [5] it was 86.7%. Half-maximal inhibition in the experiment with EBC-1 [4] (IC50) was put at 504 nM.

As to `COc1ccc2c(OCc3nnc4sc(-c5cc[nH]c5)nn34)ccnc2c1`, the Activity in the experiment with EBC-1 [1] worked out at 85.9%; in the experiment on MKN-45 [2], 71.1%; in the experiment with MKN-45 [3], 70.5%; in the experiment on SNU-5, 71.5%; in the experiment on EBC-1 [5], 90.6%. The midpoint of inhibition with EBC-1 [4], the IC50, lay at 353 nM.

In turn, `CN(C)C(=O)COc1ccc(Cc2nnc3sc(-c4cnn(C)c4)nn23)cc1` came in with an IC50 in experiment [6] greater than 10000 nM.

Consider `COc1ccc2[nH]c(-c3nn4c(COc5ccnc6cc(OC)ccc56)nnc4s3)cc2c1`, for which the Activity came to 84% with EBC-1 [1]; 75.3% with MKN-45 [2]; 61.2% in the experiment with MKN-45 [3]; 60% with SNU-5; 82.2% with EBC-1 [5]. This molecule also gave an IC50 in the experiment on EBC-1 [4] of 85.6 nM.
